Test system: U2OS
Assay: Multiplex assay against U2OS
Assay type: toxicity, cell-based
Conditions: human
Procedure, shortened: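 Four dyes were applied at seeding to live cells: Hoechst33342, BioTracker Green Microtubule Cytoskeleton Dye, MitoTracker Red and Annexin V Alexa Fluor 680. Imaging after compound addition used a CQ1 microscope at 37°C and 5% CO2. CellPathfinder machine-learning gating then sorted cells into Hoechst high-intensity objects or normal cells, normal cells into healthy, pyknosed or fragmented nuclei, and pyknosed cells into mitotic or apoptotic, with tubulin, mitochondrial-mass and membrane-permeability phenotypes given as per cents of healthy-nucleus cells.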

[1] = 12 h, 1 µM, compound concentration 1 uM, replicate 1
[2] = 12 h, 1 µM, compound concentration 1 uM, replicate 2
[3] = 12 h, 10 µM, compound concentration 10 uM, replicate 1
[4] = 12 h, 10 µM, compound concentration 10 uM, replicate 2
[5] = 24 h, 1 µM, compound concentration 1 uM, replicate 1
[6] = 24 h, 1 µM, compound concentration 1 uM, replicate 2
[7] = 24 h, 10 µM, compound concentration 10 uM, replicate 1
[8] = 24 h, 10 µM, compound concentration 10 uM, replicate 2

## COc1ccc(S(=O)(=O)N(CCO)c2ccccc2CN(C)C/C=C/c2ccc(Cl)cc2)cc1.O=P(O)(O)O
[1]
  Population Apoptotic (%): 57%
  Population Healthy Nuclei (%): 77%
  Population Hoechst High Intensity Objects (%): 2%
  Population Membrane Permeable-Phenotype (%): 62%
  Population Mitochondria Different-Phenotype (%): 91%
  Population Mitotic Cells (%): 42%
  Population Normal (%): 97%
  Population Pyknosed Nuclei (%): 13%
  Total Cell Count: 95
[2]
  Population Apoptotic (%): 84%
  Population Fragmented Nuclei (%): 9%
  Population Healthy Nuclei (%): 74%
  Population Hoechst High Intensity Objects (%): 8%
  Population Membrane Permeable-Phenotype (%): 85%
  Population Mitochondria Different-Phenotype (%): 100%
  Population Mitotic Cells (%): 15%
  Population Normal (%): 91%
  Population Pyknosed Nuclei (%): 15%
  Population Tubulin-Different-Phenotype (%): 100%
  Total Cell Count: 118
[3]
  Population Apoptotic (%): 57%
  Population Fragmented Nuclei (%): 11%
  Population Healthy Nuclei (%): 81%
  Population Hoechst High Intensity Objects (%): 5%
  Population Membrane Permeable-Phenotype (%): 47%
  Population Mitochondria Different-Phenotype (%): 20%
  Population Mitotic Cells (%): 42%
  Population Normal (%): 94%
  Population Pyknosed Nuclei (%): 7%
  Population Tubulin-Different-Phenotype (%): 28%
  Total Cell Count: 170
[4]
  Population Apoptotic (%): 0%
  Population Fragmented Nuclei (%): 10%
  Population Healthy Nuclei (%): 89%
  Population Hoechst High Intensity Objects (%): 16%
  Population Membrane Permeable-Phenotype (%): 33%
  Population Mitochondria Different-Phenotype (%): 16%
  Population Mitotic Cells (%): 0%
  Population Normal (%): 83%
  Population Pyknosed Nuclei (%): 0%
  Population Tubulin-Different-Phenotype (%): 12%
  Total Cell Count: 88
[5]
  Population Apoptotic (%): 69%
  Population Fragmented Nuclei (%): 14%
  Population Healthy Nuclei (%): 63%
  Population Hoechst High Intensity Objects (%): 3%
  Population Membrane Permeable-Phenotype (%): 84%
  Population Mitochondria Different-Phenotype (%): 100%
  Population Mitotic Cells (%): 30%
  Population Normal (%): 96%
  Population Pyknosed Nuclei (%): 21%
  Population Tubulin-Different-Phenotype (%): 100%
  Total Cell Count: 125
[6]
  Population Apoptotic (%): 95%
  Population Fragmented Nuclei (%): 16%
  Population Healthy Nuclei (%): 58%
  Population Hoechst High Intensity Objects (%): 8%
  Population Membrane Permeable-Phenotype (%): 94%
  Population Mitochondria Different-Phenotype (%): 98%
  Population Mitotic Cells (%): 4%
  Population Normal (%): 91%
  Population Pyknosed Nuclei (%): 24%
  Population Tubulin-Different-Phenotype (%): 98%
  Total Cell Count: 137
[7]
  Population Apoptotic (%): 62%
  Population Fragmented Nuclei (%): 5%
  Population Healthy Nuclei (%): 87%
  Population Hoechst High Intensity Objects (%): 2%
  Population Membrane Permeable-Phenotype (%): 26%
  Population Mitochondria Different-Phenotype (%): 13%
  Population Mitotic Cells (%): 37%
  Population Normal (%): 97%
  Population Pyknosed Nuclei (%): 6%
  Population Tubulin-Different-Phenotype (%): 22%
  Total Cell Count: 173
[8]
  Population Apoptotic (%): 16%
  Population Fragmented Nuclei (%): 4%
  Population Healthy Nuclei (%): 85%
  Population Hoechst High Intensity Objects (%): 8%
  Population Membrane Permeable-Phenotype (%): 17%
  Population Mitochondria Different-Phenotype (%): 26%
  Population Mitotic Cells (%): 83%
  Population Normal (%): 91%
  Population Pyknosed Nuclei (%): 9%
  Population Tubulin-Different-Phenotype (%): 11%
  Total Cell Count: 83

Reference: ChEMBL document CHEMBL4689842, “EUbOPEN Chemogenomics Library wave 1” (2021)
